# Experimental data as given in ChEMBL document CHEMBL1156979, “The impact of polyether chain length on the iron clearing efficiency and physiochemical properties of desferrithiocin analogues” (J Med Chem, 2010).
# Calls of active or inactive are those of the source. The rule behind the calls is not given here.
# Legend:
# [1] = tested on: Rattus norvegicus; experiment: Iron-clearing efficiency in non-iron-overloaded and bile duct-cannulated Sprague-Dawley rat at 150 umol/kg, po after 24 hrs relative to control; assay type: functional
# [2] = tested on: Rattus norvegicus; experiment: Iron-clearing efficiency in non-iron-overloaded and bile duct-cannulated Sprague-Dawley rat assessed as bile iron excretion at 150 umol/kg, po after 24 hrs relative to control; assay type: functional
# [3] = tested on: Rattus norvegicus; experiment: Iron-clearing efficiency in non-iron-overloaded and bile duct-cannulated Sprague-Dawley rat assessed as urine iron excretion at 150 umol/kg, po after 24 hrs relative to control; assay type: functional
# [4] = tested on: Sapajus apella; experiment: Iron-clearing efficiency in iron-overloaded Cebus apella at 150 umol/kg, po measured daily once for 2 days by flame absorption spectroscopy relative to control; assay type: functional
# [5] = tested on: Sapajus apella; experiment: Iron-clearing efficiency in iron-overloaded Cebus apella assessed as feces iron excretion at 150 umol/kg, po measured daily once for 5 days by lame absorption spectroscopy relative to control; assay type: functional
# [6] = tested on: Sapajus apella; experiment: Iron-clearing efficiency in iron-overloaded Cebus apella assessed as urine iron excretion at 150 umol/kg, po measured daily once for 5 days by lame absorption spectroscopy relative to control; assay type: functional
# [7] = Octanol-water partition coefficient, log P in Tris buffer at pH 7.4 by shake flask method; assay type: physicochemical
# Summary of the method: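 Octanol/water partition was measured at pH 7.4 (Tris buffer) by the shake-flask direct method. The fraction of drug in octanol is expressed as log P_app.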
# [8] = Ratio of iron-clearing efficiency in iron-overloaded Cebus apella to iron-clearing efficiency in non-iron-overloaded Sprague-Dawley rat at 150 umol/kg, po; assay type: functional
# [9] = tested on: Rattus norvegicus; experiment: Iron-clearing efficiency in non-iron-overloaded and bile duct-cannulated Sprague-Dawley rat at 300 umol/kg, po after 48 hrs relative to control; assay type: functional
# Summary of the method: (§1)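 Non-iron-overloaded male Sprague-Dawley rats (400–450 g), bile duct-cannulated, given a single oral dose of 300 μmol/kg, either by gavage as monosodium salt or in capsules. Bile was collected at 3 h intervals for up to 48 h and urine every 24 h. Iron was measured by flame absorption spectroscopy. ICE = 24-h iron excretion of treated rats minus controls, divided by theoretical output (2:1 ligand:iron); percent. Mean ± SEM; one-tailed t-test.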
# [10] = tested on: Rattus norvegicus; experiment: Iron-clearing efficiency in non-iron-overloaded and bile duct-cannulated Sprague-Dawley rat assessed as bile iron excretion at 300 umol/kg, po after 48 hrs relative to control; assay type: functional
# Summary of the method: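 Male Sprague-Dawley rats (400–450 g), non-iron-overloaded and bile duct-cannulated, were dosed orally at 300 μmol/kg, either by gavage as the monosodium salt (1 equiv NaOH added to the free acid in distilled water) or in capsules. Bile was collected at 3 h intervals for up to 48 h and urine at 24 h intervals. Iron efficiency was calculated as treated minus control iron excretion, divided by the theoretical output for a 2:1 ligand:iron complex, expressed as %; values are mean ± SEM.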
# [11] = tested on: Rattus norvegicus; experiment: Iron-clearing efficiency in non-iron-overloaded and bile duct-cannulated Sprague-Dawley rat assessed as urine iron excretion at 300 umol/kg, po after 48 hrs relative to control; assay type: functional
# [12] = tested on: Rattus norvegicus; experiment: Toxicity in Sprague-Dawley rat assessed as histopathological examination at 384 umol/kg, po qd for 10 days measured after 24 hrs last post dose; assay type: organism-based; conditions: in vivo
# Summary of the method: (§2)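 Male Sprague-Dawley rats (300–350 g), fasted overnight, were dosed orally once daily for 10 d. Dosing was 384 μmol/kg/d (capsules or by gavage as monosodium salt) or 192 μmol/kg/d (capsules). Age-matched untreated controls. Rats were euthanized 24 h after the last dose (day 11), and extensive tissues were examined histopathologically.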
# [13] = tested on: Rattus norvegicus; experiment: Iron-clearing efficiency in non-iron-overloaded and bile duct-cannulated Sprague-Dawley rat assessed as reduction of renal iron content at 384 umol/kg, po qd for 10 days administered as gelatin capsules relative to control; assay type: functional; parameters: scale not given: the % may be the effect or the level left
# [14] = tested on: Rattus norvegicus; experiment: Iron-clearing efficiency in non-iron-overloaded and bile duct-cannulated Sprague-Dawley rat assessed as reduction of renal iron content at 384 umol/kg, po qd for 10 days administered as monosodium salt relative to control; assay type: functional; parameters: scale not given: the % may be the effect or the level left
# [15] = tested on: Rattus norvegicus; experiment: Iron-clearing efficiency in non-iron-overloaded and bile duct-cannulated Sprague-Dawley rat assessed as reduction of liver iron content at 384 umol/kg, po qd for 10 days administered as gelatin capsules relative to control; assay type: functional; parameters: scale not given: the % may be the effect or the level left
# [16] = tested on: Rattus norvegicus; experiment: Iron-clearing efficiency in non-iron-overloaded and bile duct-cannulated Sprague-Dawley rat assessed as reduction of liver iron content at 384 umol/kg, po qd for 10 days administered as monosodium salt relative to control; assay type: functional; parameters: scale not given: the % may be the effect or the level left
# [17] = tested on: Rattus norvegicus; experiment: Iron-clearing efficiency in non-iron-overloaded and bile duct-cannulated Sprague-Dawley rat assessed as reduction of cardiac iron content at 384 umol/kg, po qd for 10 days administered as gelatin capsules relative to control; assay type: functional, Heart; parameters: scale not given: the % may be the effect or the level left
# [18] = tested on: Rattus norvegicus; experiment: Iron-clearing efficiency in non-iron-overloaded and bile duct-cannulated Sprague-Dawley rat assessed as reduction of cardiac iron content at 384 umol/kg, po qd for 10 days administered as monosodium salt relative to control; assay type: functional, Heart; parameters: scale not given: the % may be the effect or the level left
# [19] = tested on: Rattus norvegicus; experiment: Toxicity in Sprague-Dawley rat assessed as histopathological examination at 384 umol/kg, po qd for 10 days; conditions: in vivo, 240 h
# [20] = tested on: Rattus norvegicus; experiment: Iron-clearing efficiency in non-iron-overloaded and bile duct-cannulated Sprague-Dawley rat assessed as reduction of pancreatic iron content at 192 umol/kg, po qd for 10 days relative to control; assay type: functional, organism-based
# Summary of the method: (§3)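 Male Sprague-Dawley rats (300–350 g) were fasted overnight and dosed orally once daily for 10 d. Dosing was 384 μmol/kg/d in gelatin capsules (n = 5) or by gavage as monosodium salt (n = 10), or 192 (n = 6) or 384 μmol/kg/d (n = 5) in capsules. Rats were fed ~3 h post-dose. Age-matched untreated controls (n = 12). Kidney, liver, heart and pancreas were taken on day 11, wet-ashed (120 °C, then H2O2), and iron was measured by flame absorption spectroscopy.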
# [21] = tested on: Rattus norvegicus; experiment: Iron-clearing efficiency in non-iron-overloaded and bile duct-cannulated Sprague-Dawley rat assessed as reduction of cardiac iron content at 192 umol/kg, po qd for 10 days relative to control; assay type: functional, organism-based; conditions: Heart; summary of the method: as §3
# [22] = tested on: Rattus norvegicus; experiment: Iron-clearing efficiency in non-iron-overloaded and bile duct-cannulated Sprague-Dawley rat assessed as reduction of liver iron content at 192 umol/kg, po qd for 10 days relative to control; assay type: functional; parameters: scale not given: the % may be the effect or the level left; summary of the method: as §3
# [23] = tested on: Rattus norvegicus; experiment: Iron-clearing efficiency in non-iron-overloaded and bile duct-cannulated Sprague-Dawley rat assessed as reduction of renal iron content at 192 umol/kg, po qd for 10 days relative to control; assay type: functional; parameters: scale not given: the % may be the effect or the level left; summary of the method: as §3
# [24] = tested on: Sapajus apella; experiment: Iron-clearing efficiency in iron-overloaded Cebus apella at 75 umol/kg, po measured daily once for 2 days by flame absorption spectroscopy relative to control; assay type: functional
# Summary of the method: (§4)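 Iron-overloaded Cebus apella (3.5–4 kg; iv iron dextran to about 500 mg Fe/kg, ≥60 days before use) dosed orally at 75 μmol/kg, by gavage as monosodium salt (1 equiv NaOH in distilled water) or in capsules. Feces and urine collected every 24 h from 4 days pre-drug to 5 days post-drug; iron by flame absorption spectroscopy. ICE = 2-day post-drug iron minus 4-day baseline average, divided by theoretical output (2:1 ligand:iron); percent. Performance ratio = mean primate ICE/rodent ICE.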
# [25] = tested on: Sapajus apella; experiment: Iron-clearing efficiency in iron-overloaded Cebus apella assessed as feces iron excretion at 75 umol/kg, po measured daily once for 5 days by lame absorption spectroscopy relative to control; assay type: functional
# [26] = tested on: Sapajus apella; experiment: Iron-clearing efficiency in iron-overloaded Cebus apella assessed as urine iron excretion at 75 umol/kg, po measured daily once for 5 days by lame absorption spectroscopy relative to control; assay type: functional
# [27] = Ratio of iron-clearing efficiency in iron-overloaded Cebus apella at 75 umol/kg, po to iron-clearing efficiency in non-iron-overloaded and bile duct-cannulated Sprague-Dawley rat at 300 umol/kg, po after 48 hrs; assay type: functional, organism-based; summary of the method: as §4
# [28] = tested on: Rattus norvegicus; experiment: Iron-clearing efficiency in non-iron-overloaded and bile duct-cannulated Sprague-Dawley rat assessed as time required to maximum bile iron excretion at 300 umol/kg, po after 12 to 15 hrs; assay type: functional, organism-based; summary of the method: as §1
# [29] = tested on: Rattus norvegicus; experiment: Iron-clearing efficiency in non-iron-overloaded and bile duct-cannulated Sprague-Dawley rat assessed as bile iron excretion at 300 umol/kg, po up to 48 hrs; assay type: functional, organism-based; summary of the method: as §1
# [30] = tested on: Rattus norvegicus; experiment: Renal toxicity in Sprague-Dawley rat at 384 umol/kg, po qd for 10 days; assay type: organism-based; conditions: in vivo, 240 h; summary of the method: as §2
# [31] = tested on: Rattus norvegicus; experiment: Toxicity in Sprague-Dawley rat assessed as mild to moderate vacuolar degeneration of proximal tubular epithelial cells at 384 umol/kg, po qd for 10 days; assay type: organism-based, Epithelial cell; conditions: in vivo, 240 h; summary of the method: as §2
# [32] = tested on: Rattus norvegicus; experiment: Toxicity in Sprague-Dawley rat assessed as histopathological examination at 192 umol/kg, po qd for 10 days; assay type: organism-based; conditions: in vivo, 240 h; summary of the method: as §2
# [33] = tested on: Rattus norvegicus; experiment: Iron-clearing efficiency in non-iron-overloaded and bile duct-cannulated Sprague-Dawley rat assessed as reduction of renal iron content at 384 umol/kg, po qd for 10 days relative to control; assay type: functional; parameters: scale not given: the % may be the effect or the level left; summary of the method: as §3
# [34] = tested on: Rattus norvegicus; experiment: Iron-clearing efficiency in non-iron-overloaded and bile duct-cannulated Sprague-Dawley rat assessed as reduction of liver iron content at 384 umol/kg, po qd for 10 days relative to control; assay type: functional; parameters: scale not given: the % may be the effect or the level left; summary of the method: as §3
# [35] = tested on: Rattus norvegicus; experiment: Iron-clearing efficiency in non-iron-overloaded and bile duct-cannulated Sprague-Dawley rat assessed as reduction of pancreatic iron content at 384 umol/kg, po qd for 10 days relative to control; assay type: functional, organism-based; summary of the method: as §3
# [36] = tested on: Rattus norvegicus; experiment: Iron-clearing efficiency in non-iron-overloaded and bile duct-cannulated Sprague-Dawley rat assessed as reduction of cardiac iron content at 384 umol/kg, po qd for 10 days relative to control; assay type: functional, organism-based; conditions: Heart; summary of the method: as §3
smiles,measurement,setting,value
C[C@]1(C(=O)O)CSC(c2ncccc2O)=N1 [DESFERRITHIOCIN],Activity,[1],5.5%
same,Activity,[2],93%
same,Activity,[3],7%
same,Activity,[4],16.1%
same,Activity,[5],78%
same,Activity,[6],22%
same,logD,[7],-1.77
same,Ratio,[8],2.9
COc1ccc(C2=N[C@@](C)(C(=O)[O-])CS2)c(O)c1.[Na+],Activity,[4],24.4%
same,Activity,[5],91%
same,Activity,[6],9%
COCCOCCOc1ccc(C2=N[C@@](C)(C(=O)O)CS2)c(O)c1 [SP-420],Activity,[9],26.7%
same,Activity,[10],97%
same,Activity,[11],3%
same,Activity,[12],Non-toxic
same,Activity,[13],7.4%
same,Activity,[14],24.8%
same,Activity,[15],>35%
same,Activity,[16],>35%
same,Activity,[17],6.9%
same,Activity,[18],9.9%
same,Activity,[19],Toxic
CCOC(=O)[C@@]1(C)CSC(c2ccc(OCCOCCOC)cc2O)=N1,Activity,[20],inactive
same,Activity,[21],inactive
same,Activity,[22],27%
same,Activity,[23],12.6%
same,Activity,[9],25.9%
same,Activity,[11],1%
same,Activity,[24],8.8%
same,Activity,[25],98%
same,Activity,[26],2%
same,logD,[7],3
same,Ratio,[27],0.3
same,Activity,[28],inactive
same,Activity,[29],Active
same,Activity,[30],Toxic
same,Activity,[31],Toxic
same,Activity,[32],Non-toxic
same,Activity,[33],32.1%
same,Activity,[34],59.1%
same,Activity,[35],inactive
same,Activity,[36],inactive
